The structures appear in SMILES notation.

Data set [1] deals with extracellular 5-HT in the nucleus accumbens. The data set is described as follows: In vivo microdialysis, 5-HT. More on the design: species or system rat. Particulars: i.v. An outline of the steps:
(§1)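 Male Sprague-Dawley rats (300–400 g) were anesthetized with ketamine/xylazine (75/5 mg/kg i.p.) and fitted with a jugular catheter and a guide cannula aimed at the nucleus accumbens. After three stable baseline samples, they received two i.v. doses 60 min apart, the second threefold higher (0.1 then 0.3, or 1.0 then 3.0 mg/kg); controls received saline (1 ml/kg). Dialysate was collected every 20 min for 120 min. Probe placement was verified histologically. Data were expressed as % baseline and analysed by two-way ANOVA with Bonferroni tests.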

Data set [2] concerns male Sprague-Dawley rats. The data set is described as follows: Locomotor activity. In kind it is in vivo, rat. Particulars: i.v., lowest dose with increase, during microdialysis. In short, it runs like this: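 Ambulation and stereotypy were counted by photobeam breaks in the same rats during nucleus accumbens microdialysis. The rats received two sequential i.v. injections 60 min apart, the second threefold higher (0.1/0.3 or 1.0/3.0 mg/kg), or saline (1 ml/kg), and were monitored through the 120-min post-injection period.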

Data set [3] deals with male Sprague-Dawley rats. The data set is described as follows: Telemetric assessment of blood pressure. The following applies: s.c.; for ED50 blood pressure: mean over 3-h session, halfway point 109.5 mm Hg, 95% CI given in text. The data set is classed as in vivo, rat.
Data set [4] has as its system extracellular dopamine in the nucleus accumbens. Put plainly: In vivo microdialysis, dopamine. The following applies: for dose producing a significant increase in extracellular dopamine: i.v., nucleus accumbens microdialysis, vs saline. Details: species or system rat. In short, it runs like this: as §1
The target in data set [5] is DAT (Rattus norvegicus, UniProt P23977). Put plainly: Inhibition of [3H]dopamine uptake in rat brain synaptosomes. In kind it is biochemical.
Data set [6] deals with NET (Rattus norvegicus, UniProt Q63380). Put plainly: Inhibition of [3H]norepinephrine uptake in rat brain synaptosomes. The data set is classed as biochemical.
Data set [7] has as its system male Sprague-Dawley rats. The data set is described as follows: Intravenous self-administration. In kind it is in vivo, rat. The following applies: for acquisition of self-administration (rats showing clear evidence): FR1, 10 days, 2-h sessions; for i.v. dose supporting peak responding: dose-effect testing after training on the same enantiomer, discussion; for dose of peak (highest) responding in dose-effect testing: i.v., after acquisition, results section; for active nose-poke responding over 10 days of extinction: saline substituted for drug. In short, it runs like this: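 Rats on a reverse light cycle were catheterized in the jugular vein under ketamine/xylazine (80/9.6 mg/kg i.p.) and recovered for at least 7 days. Active nose-pokes (side counterbalanced) were reinforced on FR1 with an i.v. infusion, each followed by a 20-s timeout, in 2-h sessions. Acquisition ran at least 10 days at 0.03 or 0.3 mg/kg/inj. Three further doses were then given in non-systematic order, 3 days each, averaging days 2–3. Saline substitution for 10 days followed. Analysis used a linear mixed-effects model.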

Data set [8] relates to male Sprague-Dawley rats. The data set is described as follows: Telemetric assessment of body temperature. The data set is classed as in vivo, rat. Particulars: s.c., telemetry, data not shown. An outline of the steps: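 In telemetry-implanted rats adapted to the chambers and to s.c. injection, body temperature was sampled for 10 s each minute for 3 h and averaged across the session. Doses were 0.3–3.0 mg/kg or 3.0–30 mg/kg s.c., in non-systematic order, at most twice weekly. One-way ANOVA with Dunnett's test compared each dose with control.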

Data set [9] has as its system DAT. The following applies: range given for DAT and NET together; cited from earlier work.
The subject of data set [10] is NET. Particulars: range given for DAT and NET together; cited from earlier work.
For data set [11], the system named is mice trained to discriminate cocaine from saline. Particulars: cited from earlier work.
The subject of another data set is rats. The following applies: progressive ratio schedule, rats trained with racemic MDPV; cited from earlier work.
Where [12] appears, read: uptake inhibition, rat brain synaptosomes.

Sequence of DAT (Rattus norvegicus, UniProt P23977) (P23977 whole entry): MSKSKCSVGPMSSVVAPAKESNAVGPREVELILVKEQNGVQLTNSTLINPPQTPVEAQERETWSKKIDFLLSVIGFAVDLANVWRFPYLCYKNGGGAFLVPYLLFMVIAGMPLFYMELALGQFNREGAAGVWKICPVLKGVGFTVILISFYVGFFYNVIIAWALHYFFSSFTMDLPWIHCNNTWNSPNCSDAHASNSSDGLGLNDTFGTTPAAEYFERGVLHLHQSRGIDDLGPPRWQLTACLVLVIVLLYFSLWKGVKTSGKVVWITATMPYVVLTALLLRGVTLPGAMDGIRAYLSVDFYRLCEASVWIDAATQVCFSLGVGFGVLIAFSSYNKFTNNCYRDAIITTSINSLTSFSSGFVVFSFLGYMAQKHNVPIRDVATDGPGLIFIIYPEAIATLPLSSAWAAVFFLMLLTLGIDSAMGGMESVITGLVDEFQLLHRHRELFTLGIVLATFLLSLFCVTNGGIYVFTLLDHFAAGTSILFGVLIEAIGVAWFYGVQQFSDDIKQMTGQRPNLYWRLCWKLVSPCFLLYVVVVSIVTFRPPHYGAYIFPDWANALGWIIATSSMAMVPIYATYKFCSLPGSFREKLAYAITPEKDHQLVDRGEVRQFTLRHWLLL
Sequence of NET (Rattus norvegicus, UniProt Q63380) (Q63380 1-617): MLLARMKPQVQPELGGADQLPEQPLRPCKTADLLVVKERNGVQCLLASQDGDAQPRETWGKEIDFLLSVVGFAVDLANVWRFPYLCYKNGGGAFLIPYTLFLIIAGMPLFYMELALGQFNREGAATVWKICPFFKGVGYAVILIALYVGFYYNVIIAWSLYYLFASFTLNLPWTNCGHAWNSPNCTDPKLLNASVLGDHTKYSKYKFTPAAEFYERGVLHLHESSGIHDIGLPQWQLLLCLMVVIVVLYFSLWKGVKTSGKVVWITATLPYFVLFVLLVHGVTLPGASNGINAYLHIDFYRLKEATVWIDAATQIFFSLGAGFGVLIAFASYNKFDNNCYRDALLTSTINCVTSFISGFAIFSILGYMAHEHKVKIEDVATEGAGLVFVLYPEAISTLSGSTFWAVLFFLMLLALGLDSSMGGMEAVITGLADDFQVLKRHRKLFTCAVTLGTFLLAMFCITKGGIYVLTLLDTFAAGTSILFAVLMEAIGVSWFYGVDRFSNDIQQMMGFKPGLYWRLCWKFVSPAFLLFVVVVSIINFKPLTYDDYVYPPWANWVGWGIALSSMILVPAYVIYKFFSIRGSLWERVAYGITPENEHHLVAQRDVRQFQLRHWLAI

With `CCCC(C(=O)c1ccccc1)N1CCCC1` (stereo not drawn) [R,S-α-PVP, α-pyrrolidinovalerophenone], in data set [1], the “change in extracellular levels of 5-HT” value is on record as “no changes”. Further, the “dose increasing overall activity and stereotypy” value with male Sprague-Dawley rats [2] turned out to be 0.3 mg/kg.
On to `CCC[C@H](C(=O)c1ccccc1)N1CCCC1` [R-α-PVP], for which the “fold difference in potency between enantiomers from calculated ED50 values” with male Sprague-Dawley rats [3] (blood pressure and heart rate, R- vs S-α-PVP) is reported as 20 – 40 fold. The “times less potent than racemic α-PVP on blood pressure” value in the data set with male Sprague-Dawley rats [3] (from significant doses) was “approximately 10 times”. The ED50 blood pressure with male Sprague-Dawley rats [3] was determined as 5.85 mg/kg. In addition, in data set [4] (3 mg/kg i.v., nucleus accumbens), the “size of dopamine increase relative to 0.3 mg/kg S-α-PVP” value is listed as “less than half”. Moreover, the “dose producing a significant increase in extracellular dopamine” value in [4] is listed as 3 mg/kg. At DAT [5] (setting [12]), the “times less potent than S-α-PVP at DAT” value is 40 times. The “dose increasing overall activity and stereotypy” value in the data set on male Sprague-Dawley rats [2] is recorded as 3 mg/kg. Moreover, the “times less potent than S-α-PVP at NET” value at NET [6] amounted to 20 times. The “acquisition of self-administration (rats showing clear evidence)” value (shortened to “acquisition of self-administration”) in the data set with male Sprague-Dawley rats [7] (0.03 mg/kg/injection i.v.) is listed as “did not show evidence of acquisition”. Moreover, in the data set with male Sprague-Dawley rats [7] (0.3 mg/kg/injection i.v.), the “acquisition of self-administration” value is on record as “Six of the 8”. Besides, the “times less potent than S-α-PVP (self-administration dose-effect determinations)” value in the data set on male Sprague-Dawley rats [7] (abstract) is listed as “at least 30 times”. In addition, in the data set with male Sprague-Dawley rats [7], the “i.v. dose supporting peak responding” value is recorded as 0.3 mg/kg/inj, the “dose of peak (highest) responding in dose-effect testing” value came to 0.3 mg/kg/injection and the “active nose-poke responding over 10 days of extinction” value is “did not decrease significantly over days of extinction”. Besides, the “fold less potent than racemic α-PVP (self-administration dose-effect function)” value with male Sprague-Dawley rats [7] (rightward shift of inverted U-shaped function) is reported as “around 30 fold”. Also, the “dose with significant increase in body temperature” value in the data set on male Sprague-Dawley rats [8] is 10 mg/kg.
Consider `CCC[C@@H](C(=O)c1ccc2c(c1)OCO2)N1CCCC1` [S-MDPV], for which, in the data set with DAT [9], the “times more potent than R-MDPV in blocking uptake at DAT” value is recorded as 50–100 times. In addition, in the data set on NET [10], the “times more potent than R-MDPV in blocking uptake at NET” value is on record as 50–100 times. Moreover, in [11], the “times more potent than the R-isomer in substituting for cocaine” value is “about 100 times”. Besides, the “times more potent than the R-isomer in self-administration” value in the data set with rats is reported as “about 50 times”.
Take `CCC[C@@H](C(=O)c1ccccc1)N1CCCC1` [S-α-PVP]: in the data set on male Sprague-Dawley rats [3], the “times more potent than racemic on blood pressure (ED50)” value was “approximately 2 times” and the ED50 blood pressure worked out at 0.29 mg/kg. Also, the “dose producing a significant increase in extracellular dopamine” value in data set [4] came out at 0.1 mg/kg. In addition, the “times more potent than cocaine in blocking uptake at DAT” value at DAT [5] (discussion) is reported as “about 30 times”. On DAT [5] (setting [12]), the “times more potent than the racemate at DAT” value is “about 2 times”. Further, in the data set with male Sprague-Dawley rats [2], the “dose increasing overall activity and stereotypy” value is recorded as 0.1 mg/kg. On NET [6], the “times more potent than the racemate at NET” value is “about 2 times”. In the data set with male Sprague-Dawley rats [7] (0.03 mg/kg/injection i.v.), the “acquisition of self-administration” value is “All 10”. In addition, in the data set with male Sprague-Dawley rats [7], the “i.v. dose supporting peak responding” value is reported as no more than 0.003 mg/kg/inj, the “dose of peak (highest) responding in dose-effect testing” value is on record as 0.003 mg/kg/injection and the “active nose-poke responding over 10 days of extinction” value is reported as “decreased over the 10 days of extinction”. Moreover, the “dose with significant increase in body temperature” value in the data set with male Sprague-Dawley rats [8] was found to be 0.3 mg/kg.
